# Source: PubChem (Sanford-Burnham Center for Chemical Genomics)
# Compounds with a hit are over-represented: about 1.5% of the library has one in this group of screens.
# CXCR6 inh: inhibitors of human CXCR6 receptor; CHO-K1 PathHunter CXCR6 beta-arrestin, luminescence; inhibition, % at 20 µM; hit rate 0.36% among 360,000; AID 602244; in the data active = inhibition above about 34%, passing the limit was not always enough;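 also: antagonist mode with CXCL16 agonist at 10 nM final; 0% = 10 nM CXCL16 with DMSO and 100% = unstimulated wells without agonist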
# APJ agonist: APJ receptor agonism | P35414 | CHO-K1 APJ PathHunter beta-arrestin, luminescence; 0% DMSO wells, 100% apelin | activation, % at 20 µM | hit rate 0.11% among 330,000;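 active = activation more than six SD over the plate average, tested at 20 µM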;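 also: 0% = DMSO alone and 100% = apelin-13 at 10 nM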
# Target sequence (P35414 whole entry, looked up): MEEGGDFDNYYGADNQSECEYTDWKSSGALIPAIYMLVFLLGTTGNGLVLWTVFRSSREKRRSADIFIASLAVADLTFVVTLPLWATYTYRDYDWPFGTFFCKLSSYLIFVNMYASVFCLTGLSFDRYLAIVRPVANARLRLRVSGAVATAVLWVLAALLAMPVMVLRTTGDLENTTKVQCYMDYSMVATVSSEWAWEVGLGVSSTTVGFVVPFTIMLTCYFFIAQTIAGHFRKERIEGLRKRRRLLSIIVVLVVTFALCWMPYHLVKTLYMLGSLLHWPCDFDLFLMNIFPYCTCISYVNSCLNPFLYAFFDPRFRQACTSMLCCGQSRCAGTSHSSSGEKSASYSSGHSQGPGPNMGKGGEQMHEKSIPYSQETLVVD
#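 Test system – PathHunter CHO-K1 APJ (AGTRL-1) beta-arrestin reporter cells · Input – 1000 cells/well · Compound – single test compound dose, 20 µM final, 1% DMSO · Times – compound stimulation 90 min at 25 °C, detection 60 min · Technique – beta-gal luminescence · Read-out basis – APJ–arrestin association signal · Control set – negative DMSO alone, positive Apelin-13 at 10 nM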
# CCR6 antagonist: CCR6 (human) receptor antagonism | CHO-K1 CCR6 PathHunter beta-arrestin, luminescence, CCL20-stimulated | inhibition, % at 20 µM | hit rate 0.49% among 340,000 | P51684;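 active = compounds whose inhibition of the agonist-driven luminescence signal at 20 µM reaches about 50%, limit read from the data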;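 also: cells stimulated with CCL20 at 14 nM final; plate controls were DMSO with CCL20 for no effect and DMSO without agonist for full effect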
# APJ antagonist: APJ receptor antagonism; CHO-K1 APJ beta-arrestin complementation, luminescence; inhibition, % at 20 µM; hit rate 0.32% among 330,000; AID 2521;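 active = inhibition above about 40% at 20 µM, limit read from the data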;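 also: cells challenged with 10 nM apelin-13 agonist together with compound; plate controls were apelin-13 plus DMSO wells for no effect and DMSO wells lacking apelin-13 for full effect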
# EBI2 antag: EBI2 (human) antagonism. P32249. EBI2 beta-arrestin recruitment, luminescence, 7a,25-OHC stimulated. inhibition, % at 5 µM. hit rate 0.81% among 360,000. AID 651636; in the data active = inhibition above about 38%;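 also: enzyme fragment complementation signal reports receptor beta-arrestin coupling in cells; 0% = agonist plus DMSO wells and 100% = wells without agonist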
# EBI2 antag conf: EBI2 (human) antagonism, single concentration confirmation; EBI2 beta-arrestin luminescence, 7a,25-OHC antagonism; AID 651997; hit rate 29% among 2,400; shares compounds with EBI2 antag; inhibition, % at 5 µM;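 active = inhibition of at least 50%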
# EBI2 ag: counter-screen for EBI2 antagonists: EBI2 agonist activity | shares compounds with EBI2 antag | EBI2-expressing cells, agonist mode, luminescence, 60 min; 0% vehicle, 100% 7α,25-dihydroxycholesterol control | activation, % at 5 µM | 2,400 tested, under 10 active | AID 652000;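 active = activation of at least 50%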
# bGal counter: beta-galactosidase inhibition counter-screen; shares compounds with EBI2 antag; purified beta-galactosidase, luminescent Galacton Star, 15 min; inhibition, % at 5 µM; hit rate 1% among 2,400; AID 652176;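 active = replicate-average signal at least 3 plate SD below neutral wells, shown as high inhibition, flagging enzyme-inhibiting false positives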;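 also: 0% = DMSO wells with enzyme and 100% = wells lacking enzyme; higher means stronger loss of beta-gal luminescence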
# * marks the source's active call; other numbers are inactive results; · = no result given; ! = repeats disagree.
SMILES,CXCR6 inh,APJ agonist,CCR6 antagonist,APJ antagonist,EBI2 antag,EBI2 antag conf,EBI2 ag,bGal counter
Cc1ccc(S(=O)(=O)N2CCN(c3ccccc3)CC2)cc1C(=O)NC1CCCCC1,7,7,-1,16,17,·,·,·
COCC(C)NC(=O)CSc1nc2ccccc2c(=O)n1CCc1ccc(S(N)(=O)=O)cc1 (configuration not stated),4,8,6,-59,-7,·,·,·
Cc1ccccc1Cn1ccc(=NCc2ccccc2)cc1,·,-4,11,13,·,·,·,·
CCOc1ccc(S(=O)(=O)Nc2cccc(C(=O)NCCCn3ccnc3)c2)cc1,2,0,17,-1,-1,·,·,·
Cc1ccc(NNC(=S)Nc2ccc(C(C)C)cc2)c(C)c1,19,-5,42,30,70*,62*,-1,-8
O=C(NCc1ccc(Cl)cc1)c1ccc(S(=O)(=O)N2CCCCC2)cc1,5,-1,10,-11,49*,33,-1,-19
COc1ccc(/C=C/c2c(-c3ccc(OC)cc3)sc3ccc(N4CCOCC4)cc23)cc1,2,9,1,-13,50*,-2,-1,-11
CC1=NOC(=O)/C1=C\c1ccc(-c2ccc(Cl)c(C(=O)O)c2)o1,-2,0,0,-5,-14,·,·,·
Cc1cc(C)n2nc(SCC(=O)N3CCCC(C)C3)nc2n1 (configuration not stated),-5,1,4,-10,1,·,·,·
CC(C)n1nnnc1SCC(=O)Nc1cccc(F)c1,1,2,8,-2,17,·,·,·
COc1ccc(C(=O)/C(C#N)=N/Nc2ccccc2[N+](=O)[O-])cc1,34,-2,42,32,3,·,·,·
O=C1Nc2ccccc2N=C(c2ccccc2)c2ccccc21,16,1,-5,-15,12,·,·,·
CCOc1ccc(-n2ccc(=O)c(C(=O)O)n2)cc1,4,-2,9,-23,-5,·,·,·
O=C(c1cc2ccccc2o1)N1CCN(S(=O)(=O)c2ccccc2)CC1,4,-2,14,12,75*,41,1,6
CC1=C(C(=O)OCC2CCCO2)C(c2cccc(C(F)(F)F)c2)C2=C(CC(c3ccco3)CC2=O)N1 (configuration not stated),7,-4,8,-5,53*,30,0,5
O=C(c1ccc(Cl)cc1)N1CCN(S(=O)(=O)/C=C/c2ccccc2)CC1,-6,-3,28,0,92*,67*,3,8
COCc1cn(CC[C@@H]2CC[C@@H](NC(=O)Nc3ccc4c(c3)OCO4)[C@@H](CO)O2)nn1,·,·,·,·,-1,·,·,·
COc1ccc(OC)c(CN2CCN(CC(=O)Nc3ccccc3C(=O)NC3CC3)CC2)c1,6,0,0,-5,-13,·,·,·
O=S(=O)(c1ccc(NC(=S)N/N=C/c2ccc(O)c(O)c2)cc1)N1CCOCC1,-5,-6,13,-9,4,·,·,·
C[C@H](O)[C@@H]1CN2CCc3c([nH]c4ccccc34)[C@@H]2C[C@@H]1N(C)C(=S)Nc1ccc(C#N)cc1,6,·,·,·,1,·,·,·
CCOC(=O)CCS(=O)(=O)c1nc(-c2ccccc2)cc(C(F)(F)F)n1,29,1,34,36,27,·,·,·
Cc1ccccc1N1CCN(CC(=O)Nc2ccccc2C(=O)NC2CC2)CC1,26,-5,41,-2,22,·,·,·
COC(=O)c1ccc(CSc2nnc(Nc3ccc(C)cc3)s2)o1,-5,-2,7,-30,38*,48,2,7
CN(C)c1ccnc2sc3c(SCc4ccc(Cl)cc4)ncnc3c12,-1,-3,-14,13,54*,21,-1,-7
O=C(CN1C(=O)NC2(CCCCC2)C1=O)N1CCN(S(=O)(=O)/C=C/c2ccccc2)CC1,-9,8,6,-34,-2,·,·,·
SMILES,CXCR6 inh,APJ agonist,CCR6 antagonist,APJ antagonist,EBI2 antag,EBI2 antag conf,EBI2 ag,bGal counter
COc1ccc(OCc2nc(C#N)c(N3CCN(c4ccc(OC)cc4)CC3)o2)cc1,6,-3,17,14,44*,43,0,0
CCCCSc1nc2ccc(Nc3nc(N4CCOCC4)nc(N4CCOCC4)n3)cc2s1,7,0,8,1,46*,24,-1,-6
Cc1ccc(C(C)C)c(OCCNC(=O)c2cncc(Br)c2)c1,-8,-3,16,-29,50*,27,-2,-4
CCOc1ccc(C(=O)CC(C(=O)O)N2CCCCC2)cc1 (configuration not stated),4,-2,3,7,-7,·,·,·
N/C(=N\OC(=O)c1ccccc1)c1ccncc1,-1,4,-9,-59,-7,·,·,·
COc1ccccc1NC(=O)C(C)OC(=O)CCCOc1ccccc1 (configuration not stated),2,0,10,-1,-10,·,·,·
Cc1[nH]c(-c2ccc(F)cc2)cc1C(=O)N1CCN(c2ccccc2)CC1,-12,3,1,19,86*,63*,-1,-21
CCOC(=O)C1CCN(C(=O)c2[nH]c(C(F)(F)F)nc2-c2ccccc2)CC1,-8,·,·,·,-12,·,·,·
CCOC(=O)C(Cc1c[nH]c2ccc([N+](=O)[O-])cc12)(NC(C)=O)C(=O)OCC,5,·,14,·,3,·,·,·
O=C(Nc1ccc2c(c1)OCO2)N1CCN(C/C=C/c2ccccc2)CC1,4,-2,-14,24,45*,25,-1,-8
Cc1ccc(S(=O)(=O)N2CCN(C(=O)CSc3ccc(Cl)cc3)CC2)cc1,11,-2,15,-9,92*,68*,0,7
O=C(/C=C/c1ccc(OC2CSC2)cc1)c1ccc(Cl)cc1,0,-3,2,14,43*,12,0,8
Nc1nc(Cl)cc(N2CCC(c3cc(-c4ccc(Cl)cc4Cl)n[nH]3)CC2)n1,-7,4,-8,3,45*,14,-1,-15
Cc1ccnc(NC(=O)Cn2c(=O)oc3ccccc32)c1,-1,-6,-4,-32,-4,·,·,·
